Source: ChEMBL document CHEMBL4406881, “Design, synthesis and biological evaluation of benzoylacrylic acid shikonin ester derivatives as irreversible dual inhibitors of tubulin and EGFR” (Bioorg Med Chem, 2019)
Activity calls are given as the source filed them. The rule behind the calls is not given here.

How the values were obtained:
A549 [1] = test: Cell cycle arrest in human A549 cells assessed as accumulation at G1 phase at 2 uM after 24 hrs by RNAse A/ PI staining based flow cytometric analysis (reference value: 73.30%); format: functional
How it was run: (§1)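 A549 cells at 5.0×10^4 per well were grown 12 h at 37 °C. Treatment was 0, 2, 4 or 8 µM for 24 h, or 8 µM for 0, 12, 24 or 36 h. Cells were fixed in 70% ethanol at −20 °C for at least 12 h, then stained in PBS with 0.1 mg/mL RNase A and 5 µg/mL PI. At least 10,000 events per sample were collected by flow cytometry to give G0/G1, S and G2/M percentages.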

A549 [2] = test: Induction of apoptosis in human A549 cells assessed as necrotic cells after at 2 uM 24 hrs by Annexin-V/PI staining based flow cytometry analysis (reference value: 1.81%); format: functional
How it was run: (§2)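 A549 cells seeded overnight at 37 °C, 5% CO2, then exposed to 0, 2, 4, 8 or 12 µM for 24 h (dose series) or 8 µM for 0, 12, 24, 36 h (time series). Harvested, PBS-washed, stained with Annexin V-FITC and PI in binding buffer 15 min at room temperature in the dark, analysed by flow cytometry; three independent experiments.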

A549 [3] = test: Induction of apoptosis in human A549 cells assessed as late apoptotic cells at 8 uM after 24 hrs by Annexin-V/PI staining based flow cytometry analysis (reference value: 5.69%); format: functional; how it was run: as §2
A549 [4] = test: Induction of apoptosis in human A549 cells assessed as late apoptotic cells at 8 uM after 12 hrs by Annexin-V/PI staining based flow cytometry analysis (reference value: 6.55%); format: functional; how it was run: as §2
A549 [5] = test: Induction of apoptosis in human A549 cells assessed as necrotic cells after at 8 uM 24 hrs by Annexin-V/PI staining based flow cytometry analysis (reference value: 1.81%); format: functional; how it was run: as §2
A549 [6] = test: Inhibition of Wnt/beta-catenin signaling pathway in human A549 cells assessed as reduction in beta-catenin expression in cytoplasm by Western blot analysis; format: cell-based
How it was run: (§3)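 A549 cells in 6-well plates were lysed in RIPA buffer with protease inhibitors on ice for 30 min and cleared at 4 °C. Protein was quantified by BCA, run on SDS-PAGE and transferred to PVDF. Membranes were blocked with milk, probed with primary antibody (1:1000) overnight at 4 °C, then secondary antibody (1:3000-1:5000) 1 h at RT. Detection by ECL; band densitometry normalised to GAPDH (β-actin also used). Three independent experiments.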

Tubulin (Homo sapiens) = Tubulin (Homo sapiens) (UniProt P68371+Q9H4B7+P0DPH7+P68366+Q13509+Q71U36+P04350+Q3ZCM7+P07437+P68363+Q9BQE3+Q6PEY2+Q13885+Q9BVA1+Q9BUF5); test: Induction of tubulin depolymerization in human A549 cells at 4 to 8 uM after 24 hrs by DAPI staining based fluorescence microscopic analysis; format: cell-based
How it was run: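 Cells were fixed in 4% paraformaldehyde, permeabilised with 1% Triton, and blocked with 5% BSA. Staining used anti-tubulin (1:200) overnight, then Cy3 anti-mouse IgG (1:1500) 1 h, then DAPI 1 µg/mL. Imaging by confocal microscopy.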

A549 [7] = test: Cell cycle arrest in human A549 cells assessed as downregulation of cyclin A expression at 2 to 8 uM by immunoblot analysis; format: functional, cell-based
How it was run: (§4)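 A549 lysates in RIPA buffer with protease inhibitors were run on SDS-PAGE and blotted to PVDF. Membranes were probed overnight at 4 °C with primary antibody at 1:1000, then secondary antibody at 1:3000-1:5000 for 1 h, and detected by ECL. Band intensity was normalised to GAPDH. Results are mean ± S.E.M. from three independent experiments.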

A549 [8] = test: Cell cycle arrest in human A549 cells assessed as accumulation at G1 phase at 8 uM after 24 hrs by RNAse A/ PI staining based flow cytometric analysis (reference value: 73.30%); format: functional; how it was run: as §1
A549 [9] = test: Induction of apoptosis in human A549 cells assessed as late apoptotic cells at 8 uM after 24 hrs by Annexin-V/PI staining based flow cytometry analysis (reference value: 6.55%); format: functional; how it was run: as §2
A549 [10] = test: Antitumor activity against ip dosed human A549 cells xenografted in Balb/c mouse assessed as inhibition of tumor growth administered once every two days for 32 days measured for every 2 days; format: functional, organism-based
How it was run: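 Female BALB/c nude mice, 5-6 weeks old, injected in the flank with 6×10^6 A549 cells in 0.1 mL ice-cold PBS. After two weeks, tumours averaging 90 mm³ were allocated by volume to 5 groups of n = 8. Drugs in DMSO were given ip once every two days, 16 doses in total; a DMSO vehicle group served as control. Tumour volume (L×S²/2) and body weight were recorded every two days; mice were killed on day 32.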

A549 [11] = test: Induction of apoptosis in human A549 cells assessed as necrotic cells after at 8 uM 12 hrs by Annexin-V/PI staining based flow cytometry analysis (reference value: 2.98%); format: functional; how it was run: as §2
A549 [12] = test: Induction of apoptosis in human A549 cells assessed as viable cells at 12 uM after 24 hrs by Annexin-V/PI staining based flow cytometry analysis (reference value: 91.4%); format: functional; settings: A549, 24 h, read-out: Activity; how it was run: as §2
[13] = Cytotoxicity against human LO2 cells assessed as reduction in cell viability after 24 hrs by MTT assay; format: cell-based, L02
How it was run: (§5)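 MTT colorimetric assay. Cells in log phase in medium with 10% FBS were seeded at 10⁴ cells/well and left overnight at 37 °C, 5% CO₂ to reattach. Compounds were added at 0.1, 1, 10 and 100 μM in 10% FBS for 24 h. IC50 reported as mean ± SD of three independent experiments.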

A549 [14] = test: Cell cycle arrest in human A549 cells assessed as accumulation at G2/M phase at 4 uM after 24 hrs by RNAse A/ PI staining based flow cytometric analysis (reference value: 9.47%); format: functional; how it was run: as §1
A549 [15] = test: Inhibition of Wnt/beta-catenin signaling pathway in human A549 cells assessed as increase in axin-2 expression by Western blot analysis; format: cell-based; how it was run: as §3
MCF7 = test: Antiproliferative activity against human MCF7 cells assessed as reduction in cell viability after 24 hrs by MTT assay; format: functional, cell-based; settings: MCF7, 24 h; how it was run: as §5
A549 [16] = test: Induction of apoptosis in human A549 cells assessed as PARP cleavage expression at 2 to 8 uM after 24 hrs by Western blot analysis; format: functional, cell-based
How it was run: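 Western blot of A549 cells treated for 24 h. Lysates in RIPA buffer were run on SDS-PAGE and transferred to PVDF. Primary antibody at 1:1000 overnight at 4 °C, secondary antibody at 1:3000-1:5000 for 1 h, ECL detection. Densitometry was normalised to GAPDH; mean ± S.E.M. from three independent experiments.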

A549 [17] = test: Induction of apoptosis in human A549 cells assessed as reduction in Bcl-2 expression at 2 to 8 uM after 24 hrs by Western blot analysis; format: functional, cell-based; how it was run: as §3
A549 [18] = test: Induction of apoptosis in human A549 cells assessed as viable cells at 8 uM after 12 hrs by Annexin-V/PI staining based flow cytometry analysis (reference value: 88.4%); format: functional; settings: A549, 12 h, read-out: Activity; how it was run: as §2
A549 [19] = test: Cell cycle arrest in human A549 cells assessed as downregulation of CDK2 expression at 2 to 8 uM by immunoblot analysis; format: functional, cell-based; how it was run: as §4

CC(C)=CC[C@@H](OC(=O)/C=C\C(=O)c1ccc(F)cc1)C1=CC(=O)c2c(O)ccc(O)c2C1=O
Activity (A549 [1]): 61.67%
Activity (A549 [2]): 2.2%
Activity (A549 [3]): 30.5%
Activity (A549 [4]): 10%
Activity (A549 [5]): 3.29%
inhibition (A549 [6]): Dose-dependent effect
Activity (Tubulin (Homo sapiens)): Active
Activity (A549 [7]): Active
Activity (A549 [8]): 47.33%
Activity (A549 [9]): 27.5%
Activity (A549 [10]): Dose-dependent effect
Activity (A549 [11]): 2.04%
viability at 12 µM (A549 [12]): 15.1%
CC50 at 24 h [13]: 89.2 µM
Activity (A549 [14]): 21.03%
inhibition (A549 [15]): Dose-dependent effect
IC50 (MCF7): 8.9 µM
Activity (A549 [16]): Active
Activity (A549 [17]): Active
viability at 8 µM (A549 [18]): 79%
Activity (A549 [19]): Active
